Sampled rows, rich in hits. Any-hit rate of the full collection: about 3.9%.
HSP90 inh: HSP90 inhibitors, primary screen, cell lysate, luminescence | Heat shock protein HSP 90 (rabbit reticulocyte lysate; luciferase refolding) | Rabbit reticulocyte lysate, luciferase refolding luminescence, 3 h | inhibition, % at 5.6 µM | hit rate 0.91% among 290,000 | AID 1789, 2009;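 active = inhibition above the screen-wide mean plus 3 SD, computed separately per campaign, cut at about 16% in these data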;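 note: 0% = DMSO wells and 100% = 60 µM geldanamycin wells; inhibitors lower the luminescence because luciferase stays unfolded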
HSF-1 act: HSF-1 activators, primary screen, NIH3T3-HGL cells, MG132 stress, luminescence, single point; NIH3T3-HGL HSF-1 luciferase reporter, 8 h; 100% = twice DMSO control signal; hit rate 1.7% among 300,000; activation, % at 9 µM;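 active = mean replicate activation of at least 50% with a set share of replicates each reaching 50%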;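 note: 0% = median of the neutral control wells and 100% = twice that signal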
NS3 helicase inh: inhibitors of HCV NS3 helicase, primary screen, biochemical, Cy5 molecular beacon fluorescence | Hepatitis C virus NS3 helicase | NS3 helicase DNA unwinding | inhibition, % at 10.9 µM | hit rate 0.56% among 290,000 | AID 1800, 2009;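 active = inhibition above the mean of all tested compounds plus 3 SD, set per campaign, cut at about 35% in these data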;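 note: 0% = DMSO wells and 100% = thioflavine S control wells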
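System: NS3 helicase fragment of HCV / Schedule: 1 h at 25 °C / Control set: DMSO alone as 0% and 110 µM thioflavine S as 100% / Reagent: Cy5/quencher beacon DNA duplex and ATP to start / Technique: Cy5 fluorescence / Replication: singlicate / Evaluation: % inhibition of end-to-start signal ratio versus controls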
FID counter: compounds displacing fluorescent DNA intercalator, primary screen, artefact control for HCV NS3 helicase inhibitor project, biochemical, FID fluorescence | DNA fluorescent intercalator displacement | hit rate 0.17% among 290,000 | inhibition, % at 7.9 µM; in the data active = inhibition above about 37%;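 note: 0% = vehicle and 100% = reference compound; higher means more ethidium bromide displaced from hairpin DNA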
HCV core dimer: inhibitors of HCV core protein dimerization, primary screen, biochemical, TR-FRET, high-throughput; TR-FRET GST/Flag-core106 dimerization, 1536-well; inhibition, % at 5 µM; hit rate 0.33% among 300,000;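 active = inhibition above the mean of all tested compounds plus 3 SD, set per screening campaign, cut at about 45% in these data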
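Material: Tagged HCV core106 pair (GST and Flag) | Amount: GST-core106 13.5 nM, Flag-core106 17 nM | Medium: KF-containing HEPES buffer, pH 7.45, DTT, CHAPS, BSA | Reagent: Eu donor and XL665 acceptor anti-tag antibodies | Schedule: 4 h at 22.5 °C | Technique: Time-resolved FRET, ex 340 nm, em 617 and 671 nm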
HSF1 inhib: HSF1 inhibitors in luciferase reporter cells, primary screen, cell-based, NIH3T3, luminescence | activity change, negative = inhibition, % at 7.5 µM (by protocol) | AID 2098, 2009 | NIH3T3-HGL HSE-luciferase, MG132-induced, luminescence 8 h; stronger effect = lower value | hit rate 0.77% among 300,000;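 active = more than half of replicate wells show activity change below -50%, luminescence cut by over half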;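 note: luciferase reports HSF-1 transcriptional activity via heat shock element; 0% = median of DMSO wells and -100% = zero luminescence signal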
Numbers without * were called inactive.

What do the screens show for `CCC(C)N(C)Cc1cccc(C2(O)CCN(S(=O)(=O)c3ccc(F)c(C)c3)CC2)c1` (centres undefined)?
HSP90 inh: 7; HSF-1 act: 6; NS3 helicase inh: -27; FID counter: 38*; HCV core dimer: -6; HSF1 inhib: -4

Results for COc1ccc(NS(=O)(=O)c2cccc(C(=O)NNC(=O)c3ccccc3OC)c2)cc1 ?
HSF-1 act: 30; HCV core dimer: 0; HSF1 inhib: 3

Results for O=C(C1=C[C@@H](C2CC2)C[C@@H](OCc2ccc(CO)cc2)O1)N1CCN(Cc2ccccc2)CC1 ?
HSP90 inh: 2; HSF-1 act: 104*; NS3 helicase inh: -4; FID counter: -30; HCV core dimer: 1; HSF1 inhib: 87

What do the screens show for `COc1ccc(C(=O)N/N=C(\C)c2ccc3c(c2)C2C=CCC2C(c2ccccc2)N3)cc1` (centres undefined)?
HSP90 inh: 2; NS3 helicase inh: 14; FID counter: -8; HCV core dimer: 67*

Results for Cc1ccccc1CSc1nnc(-c2ccco2)n1Cc1ccco1 ?
HSP90 inh: 2; HSF-1 act: 117*; NS3 helicase inh: -1; FID counter: -30; HCV core dimer: 3; HSF1 inhib: 96

What do the screens show for `CC(=O)c1ccc(/C=C/c2nc3ccccc3n2C)o1`?
HSP90 inh: 2; HSF-1 act: 66*; NS3 helicase inh: 21; FID counter: -9; HCV core dimer: 8; HSF1 inhib: 25

What do the screens show for `CCN1/C(=C(\O)c2ccccc2)C(=O)c2ccccc2S1(=O)=O`?
HSP90 inh: 1; HSF-1 act: -78; NS3 helicase inh: 16; FID counter: -6; HCV core dimer: -7; HSF1 inhib: -70*

How did O=C(c1cc(-c2cccc(O)c2)on1)N1CCOCC1 do in these assays?
HSP90 inh: 12; HSF-1 act: 14; NS3 helicase inh: 1; FID counter: 0; HCV core dimer: -9; HSF1 inhib: 16

How did CN(C)C(=S)SCC(=O)Nc1ccc(Cl)cc1Cl do in these assays?
HSP90 inh: 1; HSF-1 act: 61*; NS3 helicase inh: -6; FID counter: -11; HCV core dimer: -7; HSF1 inhib: 28

What do the screens show for `CCN(CC)c1ccc(NC(=S)NC(=O)c2ccco2)cc1`?
HSP90 inh: 12; HSF-1 act: 180*; NS3 helicase inh: 6; FID counter: -3; HCV core dimer: -8; HSF1 inhib: 142

What do the screens show for `CC1=NN(C(=O)COc2ccc(C)c(C)c2)C(O)(c2ccc(Cl)cc2)C1` (centres undefined)?
HSP90 inh: 0; HSF-1 act: 22; NS3 helicase inh: 7; FID counter: -22; HCV core dimer: -3; HSF1 inhib: 12

What do the screens show for `CSc1nnc(-c2ccccc2N=Cc2c(C)[nH]n(-c3ccc4ccccc4c3)c2=O)c(=O)[nH]1`?
HSP90 inh: 6; HSF-1 act: 40; NS3 helicase inh: 16; FID counter: -5; HCV core dimer: 10; HSF1 inhib: 19

Results for S=C(NCc1ccccn1)Nc1cccc(Cl)c1 ?
HSP90 inh: -3; HSF-1 act: 60*; NS3 helicase inh: 1; FID counter: -1; HCV core dimer: 2; HSF1 inhib: 28

What do the screens show for `COc1cccc(C2CC(c3cccs3)=NN2C(=O)c2ccco2)c1O` (centres undefined)?
HSP90 inh: 7; HSF-1 act: 63*; NS3 helicase inh: -10; FID counter: -35; HCV core dimer: -4; HSF1 inhib: 73

Results for CCCCn1c(SCC(=O)c2ccc(OC)cc2OC)nc2cc(S(N)(=O)=O)ccc21 ?
HSP90 inh: 4; HSF-1 act: 4; NS3 helicase inh: 2; FID counter: -26; HCV core dimer: 79*; HSF1 inhib: 0

Results for CCOc1ccc(CNc2nc3ccccc3n2C)cc1 ?
HSP90 inh: 3; HSF-1 act: 29; NS3 helicase inh: -12; FID counter: 13; HCV core dimer: -6; HSF1 inhib: 30

What do the screens show for `CSc1ccc(C(=O)NCC(c2ccco2)N(C)C)cc1[N+](=O)[O-]` (centres undefined)?
HSP90 inh: 0; HSF-1 act: 24; NS3 helicase inh: -2; FID counter: 18; HCV core dimer: 0; HSF1 inhib: 3

What do the screens show for `C=CCn1c(SCC(=O)c2ccc(CNC(C)=O)o2)nc2ccccc2c1=O`?
HSP90 inh: -1; HSF-1 act: 7; NS3 helicase inh: -1; FID counter: -25; HCV core dimer: 49*; HSF1 inhib: -8

How did CCC(=O)N(Cc1cc2cc(OC)ccc2[nH]c1=O)c1cccc(C)c1 do in these assays?
HSP90 inh: 1; HSF-1 act: 13; NS3 helicase inh: 2; FID counter: -6; HCV core dimer: 4; HSF1 inhib: 12

How did O=C(NCc1nnc(SCC(=O)N2CCN(c3ccccc3)CC2)o1)c1c(F)cccc1Cl do in these assays?
HSP90 inh: -1; HSF-1 act: 0; NS3 helicase inh: 3; FID counter: -34; HCV core dimer: -8; HSF1 inhib: -3

Results for Cc1ccc(S(=O)(=O)N(C)C)cc1NC(=O)c1cccnc1Oc1ccccc1 ?
HSP90 inh: 1; HSF-1 act: 14; NS3 helicase inh: 8; FID counter: -7; HCV core dimer: 2; HSF1 inhib: 5

How did CC1(C)NC(=O)N(CC(=O)OCC(=O)NC(=O)c2ccccc2)C1=O do in these assays?
HSF-1 act: -8; HCV core dimer: -3; HSF1 inhib: -4

Results for CCOC(=O)C1=C(C)N(CCCC(=O)O)C(=O)NC1c1cc2ccccc2c2ccccc12 (centres undefined) ?
HSF-1 act: 16; HCV core dimer: 9; HSF1 inhib: 7

How did COc1ccc(-c2cc(-c3ccccc3O)[nH]n2)cc1OC do in these assays?
HSP90 inh: 1; HSF-1 act: 106*; NS3 helicase inh: -44; FID counter: -12; HCV core dimer: -3; HSF1 inhib: 67

Results for O=C1OC(NC(=O)c2ccccc2)C(n2cc(CO)nn2)=C1Cl (centres undefined) ?
HSP90 inh: 2; HSF-1 act: -67; NS3 helicase inh: 4; FID counter: 6; HCV core dimer: -47; HSF1 inhib: -62*

Screening data from PubChem BioAssay.
